Each compound was assayed on CCRF-CEM (assay: Cytotoxicity against human CEM cells assessed as reduction in cell viability incubated for 72 hrs by resazurin assay). Details: not given.
Format: functional, cell-based
How it was run: (§1)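 Cells (CEM, HeLa, MCF7, BJ fibroblasts) exposed to compounds for 72 h, viability read by resazurin staining. Values are means ± SD from at least three independent experiments run in triplicate.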

Structure (SMILES) | IC50 [µM]
CC(=O)O[C@H]1C[C@]2(O)[C@@H]3CC[C@@H]4C[C@@H](O)CC[C@]4(C)[C@H]3CC[C@]2(C)[C@H]1c1ccoc1 | 9.4
CC(=O)O[C@H]1C[C@]2(O)[C@@H]3CC[C@@H]4C[C@@H](O[Si](C)(C)C(C)(C)C)CC[C@]4(C)[C@H]3CC[C@]2(C)[C@H]1C1=CC(=O)OC1 | 17.3
CC(=O)O[C@H]1C[C@@]23O[C@@H]4OC(=O)C=C4[C@@H]1[C@@]2(C)CC[C@H]1[C@H]3CC[C@@H]2C[C@@H](O)CC[C@@]21C | > 50

Each compound was assayed on MCF7 (assay: Cytotoxicity against human MCF7 cells assessed as reduction in cell viability incubated for 72 hrs by resazurin assay). Details: MCF7, 72 h.
Format: functional, cell-based
How it was run: as §1

Structure (SMILES) | IC50 [µM]
CC(=O)O[C@H]1C[C@]2(O)[C@@H]3CC[C@@H]4C[C@@H](O)CC[C@]4(C)[C@H]3CC[C@]2(C)[C@H]1c1ccoc1 | 16.1
CC(=O)O[C@H]1C[C@]2(O)[C@@H]3CC[C@@H]4C[C@@H](O[Si](C)(C)C(C)(C)C)CC[C@]4(C)[C@H]3CC[C@]2(C)[C@H]1C1=CC(=O)OC1 | 20.3
CC(=O)O[C@H]1C[C@@]23O[C@@H]4OC(=O)C=C4[C@@H]1[C@@]2(C)CC[C@H]1[C@H]3CC[C@@H]2C[C@@H](O)CC[C@@]21C | > 50

What follows are compounds tested on HeLa (assay: Cytotoxicity against human HeLa cells assessed as reduction in cell viability incubated for 72 hrs by resazurin assay). Details: not given.
Format: functional, cell-based
How it was run: as §1

Structure (SMILES) | IC50 [µM]
CC(=O)O[C@H]1C[C@]2(O)[C@@H]3CC[C@@H]4C[C@@H](O)CC[C@]4(C)[C@H]3CC[C@]2(C)[C@H]1c1ccoc1 | 14.2
CC(=O)O[C@H]1C[C@]2(O)[C@@H]3CC[C@@H]4C[C@@H](O[Si](C)(C)C(C)(C)C)CC[C@]4(C)[C@H]3CC[C@]2(C)[C@H]1C1=CC(=O)OC1 | 34.1
CC(=O)O[C@H]1C[C@@]23O[C@@H]4OC(=O)C=C4[C@@H]1[C@@]2(C)CC[C@H]1[C@H]3CC[C@@H]2C[C@@H](O)CC[C@@]21C | > 50

Each compound was assayed on BJ (assay: Cytotoxicity against human BJ cells assessed as reduction in cell viability incubated for 72 hrs by resazurin assay). Details: not given.
Format: cell-based
How it was run: as §1

Structure (SMILES) | IC50 [µM]
CC(=O)O[C@H]1C[C@]2(O)[C@@H]3CC[C@@H]4C[C@@H](O)CC[C@]4(C)[C@H]3CC[C@]2(C)[C@H]1c1ccoc1 | 4
CC(=O)O[C@H]1C[C@]2(O)[C@@H]3CC[C@@H]4C[C@@H](O[Si](C)(C)C(C)(C)C)CC[C@]4(C)[C@H]3CC[C@]2(C)[C@H]1C1=CC(=O)OC1 | 10.6
CC(=O)O[C@H]1C[C@@]23O[C@@H]4OC(=O)C=C4[C@@H]1[C@@]2(C)CC[C@H]1[C@H]3CC[C@@H]2C[C@@H](O)CC[C@@]21C | > 50

Species on record: Sus scrofa
Test: Inhibition of porcine kidney Na+/K+ ATPase at 50 uM assessed as enzyme residual activity using ATP as substrate incubated for 2 mins followed by substrate addition and measured after 6 mins (reference value: 100 +/-3.16%)
Format: tissue-based
Details: time 8.0 min

Structure (SMILES) | Activity [%]
CC(=O)O[C@H]1C[C@]2(O)[C@@H]3CC[C@@H]4C[C@@H](O)CC[C@]4(C)[C@H]3CC[C@]2(C)[C@H]1c1ccoc1 | 42.4
CC(=O)O[C@H]1C[C@]2(O)[C@@H]3CC[C@@H]4C[C@@H](O[Si](C)(C)C(C)(C)C)CC[C@]4(C)[C@H]3CC[C@]2(C)[C@H]1C1=CC(=O)OC1 | 79.3
CC(=O)O[C@H]1C[C@@]23O[C@@H]4OC(=O)C=C4[C@@H]1[C@@]2(C)CC[C@H]1[C@H]3CC[C@@H]2C[C@@H](O)CC[C@@]21C | 83.9

— ChEMBL document CHEMBL4765371, “Synthesis and evaluation of Na/K-ATP-ase inhibiting and cytotoxic in vitro activities of oleandrigenin and its selected 17β-(butenolidyl)- and 17β-(3-furyl)- analogues” (Eur J Med Chem, 2020)
